From PubChem BioAssay AID488782 (The Scripps Research Institute Molecular Screening Center, 2010)
pIC50: −log10 of the molar value. Active and inactive are the calls of the source.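 Rule for the calls: active = concentration giving half-maximal inhibition of the luciferase signal, from the fitted curve, at 5 µM or lower; inactive = half-inhibition concentration above 5 µM.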

What follows are compounds tested against Nuclear receptor subfamily 5 group A member 2 (Homo sapiens) (UniProt O00482) (assay: potency against LRH1-driven Cyp19 reporter – cell-based, HEK293T, Cyp19 aromatase-luciferase, luminescence, powder samples, dose response (AID 488782)). Details: 20 h.
Procedure, shortened: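 assay system = HEK293T cells carrying LRH1 plus Cyp19-luciferase reporter | compound = Nine-point dilution series, highest nominal concentration 10 µM | schedule = bulk transfection 24 h before replating, compound exposure 20 h | signal = luciferase luminescence | measure = IC50 from sigmoidal fit of DMSO-normalized inhibition | benchmarks = DMSO-treated wells as normalization reference | replicates = triplicate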

Sequence of Nuclear receptor subfamily 5 group A member 2 (Homo sapiens) (O00482 whole entry, looked up): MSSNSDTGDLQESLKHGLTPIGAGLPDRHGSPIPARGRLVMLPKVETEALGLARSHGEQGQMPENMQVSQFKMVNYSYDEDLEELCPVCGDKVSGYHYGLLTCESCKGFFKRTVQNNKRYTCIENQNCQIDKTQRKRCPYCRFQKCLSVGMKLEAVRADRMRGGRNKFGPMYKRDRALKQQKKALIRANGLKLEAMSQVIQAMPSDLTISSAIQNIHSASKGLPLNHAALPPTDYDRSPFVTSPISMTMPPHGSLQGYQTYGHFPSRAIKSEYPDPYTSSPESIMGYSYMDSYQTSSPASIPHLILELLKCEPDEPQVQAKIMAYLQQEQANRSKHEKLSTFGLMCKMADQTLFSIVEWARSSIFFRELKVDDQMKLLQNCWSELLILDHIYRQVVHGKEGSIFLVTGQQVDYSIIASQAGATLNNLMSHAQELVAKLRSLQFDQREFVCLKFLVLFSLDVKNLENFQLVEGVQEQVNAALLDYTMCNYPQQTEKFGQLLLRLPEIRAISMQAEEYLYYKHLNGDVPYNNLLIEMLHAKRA

| pIC50 | Structure (SMILES) |
| --- | --- |
| 6.04 | O=c1cc(N2CCN(C3CCCCC3)CC2)[nH]c(=O)n1C1CCCCC1 |
| 5.43 | O=c1cc(N2CCN(c3cccc(Cl)c3)CC2)[nH]c(=O)n1C1CCCCC1 |
| 6.96 | CC(C)Cn1c(=O)cc(N2CCN(c3cccc(C(F)(F)F)c3)CC2)[nH]c1=O |
| 6.27 | O=c1cc(N2CCN(c3cccc(Cl)n3)CC2)[nH]c(=O)n1C1CCCCC1 |
| 5.96 | Cn1c(=O)cc(N2CCN(c3cccc(Cl)c3)CC2)[nH]c1=O |
| 5.59 | O=c1cc(N2CCN(c3ccccc3)CC2)[nH]c(=O)n1C1CCCCC1 |
| 5.40 | O=c1cc(N2CCN(c3ccnc4cc(Cl)ccc34)CC2)[nH]c(=O)n1C1CCCCC1 |
| 6.00 | CCn1c(=O)cc(N2CCN(c3cccc(C(F)(F)F)c3)CC2)[nH]c1=O |
| 5.32 | O=c1cc(N2CCN(c3nc(-c4ccccc4)ns3)CC2)[nH]c(=O)n1C1CCCCC1 |
| 6.24 | C=CCn1c(=O)cc(N2CCN(c3cccc(C(F)(F)F)c3)CC2)[nH]c1=O |
| 5.38 | CCn1c(=O)cc(N2CCN(c3cccc(Cl)c3)CC2)[nH]c1=O |
| 6.49 | O=c1cc(N2CCN(c3cccc(C(F)(F)F)c3)CC2)[nH]c(=O)n1C1CCCCC1 |
| 6.37 | O=c1cc(N2CCN(c3cccc(Cl)c3Cl)CC2)[nH]c(=O)n1C1CCCCC1 |

Same assay, conditions: 20 h, at 10 µM (top of the series)

| fold change, lower = inhibition | Structure (SMILES) |
| --- | --- |
| inactive | O=c1cc(N2CCN(Cc3ccc(Cl)cc3)CC2)[nH]c(=O)n1C1CCCCC1 |
